This note sets out measurements from ChEMBL document CHEMBL4665634, “Inhibiting Aβ toxicity in Alzheimer's disease by a pyridine amine derivative” (Eur J Med Chem, 2019).

A short description of series [1]: Disaggregation of Cu2+ induced fibrils of amyloid beta (1 to 40) assessed as appearance of small soluble fragments at 0.1 to 100 uM incubated for 24 hrs uranyl acetate staining-based by TEM analysis. The following applies: dose microM 0.1-100, time 24.0 hrs.
For series [2], the system named is Caenorhabditis elegans. Briefly: Antioxidant activity in Caenorhabditis elegans CL4176 assessed as effect on ROS production at 100 uM and 15 to 25 degreeC after 48 hrs by H2DCF-DA probe based fluorescence assay ( Rvb = 33.68 %). In kind it is functional.
In series [3] the target is T1, Amyloid-beta precursor protein (Homo sapiens, UniProt P05067). As to the kind of experiment: Inhibition of amyloid beta (1 to 42)-induced paralysis in transgenic Caenorhabditis elegans CL4176 expressing human amyloid beta (1 to 42) assessed as paralyzed worms at 200 uM treated for 49 hrs at 25 degreeC by microscopic analysis (reference value: 87 %). More on the design: scale not given: the % may be the effect or the level left.
T1 sequence (P05067 whole entry): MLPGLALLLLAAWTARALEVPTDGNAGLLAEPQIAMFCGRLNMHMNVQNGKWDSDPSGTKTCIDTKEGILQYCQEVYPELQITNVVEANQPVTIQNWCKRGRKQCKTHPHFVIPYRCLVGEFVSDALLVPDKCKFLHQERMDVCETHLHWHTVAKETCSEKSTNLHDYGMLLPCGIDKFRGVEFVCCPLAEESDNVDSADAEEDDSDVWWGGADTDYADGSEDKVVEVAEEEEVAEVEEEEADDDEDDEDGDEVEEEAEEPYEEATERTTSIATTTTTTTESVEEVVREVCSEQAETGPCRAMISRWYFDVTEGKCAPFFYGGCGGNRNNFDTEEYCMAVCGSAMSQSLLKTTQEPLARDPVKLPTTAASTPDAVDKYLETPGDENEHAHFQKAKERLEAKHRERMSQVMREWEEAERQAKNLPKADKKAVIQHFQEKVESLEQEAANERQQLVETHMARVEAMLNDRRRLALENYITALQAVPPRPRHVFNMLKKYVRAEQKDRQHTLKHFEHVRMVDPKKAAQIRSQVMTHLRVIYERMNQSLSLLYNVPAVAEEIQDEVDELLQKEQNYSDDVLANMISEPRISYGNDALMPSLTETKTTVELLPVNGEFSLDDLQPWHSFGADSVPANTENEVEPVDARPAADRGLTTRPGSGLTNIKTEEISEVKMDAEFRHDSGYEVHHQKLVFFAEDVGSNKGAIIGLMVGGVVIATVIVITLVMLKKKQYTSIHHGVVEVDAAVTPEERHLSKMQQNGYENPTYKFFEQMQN

The subject of series [4] is Caenorhabditis elegans. As to the kind of experiment: Effect on sod-3 mRNA expression in Caenorhabditis elegans CL4176 at 50 uM by qRT-PCR analysis. Format: functional. The gist of the method: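 CL4176 qRT-PCR of skn-1 or sod-3. RNA extracted with Trizol, EvaGreen qRT-PCR run for 40 cycles (95 °C 5 s, 60 °C 5 s). Normalized to ama-1 by the 2^−ΔΔCt method. Three independent RNA/cDNA preparations, run in triplicate.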

In series [5] the target is T1, Amyloid-beta precursor protein. As to the kind of experiment: Inhibition of amyloid beta (1 to 42)-induced paralysis in transgenic Caenorhabditis elegans GMC101 L3 expressing human amyloid beta (1 to 42) assessed as reduction in fluorescence intensity at 100 uM incubated for 2 days by fluorescence based confocal microscopic analysis relative to control. The following applies: time 2.0 day. Summed up: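 GMC101 L3 worms kept on compound plates (50, 100 µM) at 25 °C for 2 days, mounted on 2% agarose pads. GFP imaged by confocal microscopy at ex 488/em 500–530 nm and intensity quantified. Two experiments, 15 worms per group.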

The target is the same in series [6]. Briefly: Inhibition of amyloid beta (1 to 42)-induced paralysis in transgenic Caenorhabditis elegans CL4176 expressing human amyloid beta (1 to 42) assessed as paralyzed worms at 50 uM treated for 49 hrs at 25 degreeC by microscopic analysis (reference value: 87 %). More on the design: scale not given: the % may be the effect or the level left.
A short description of series [7]: Disaggregation of Zn2+ induced fibrils of amyloid beta (1 to 40) assessed as appearance of small soluble fragments at 0.1 to 100 uM incubated for 24 hrs uranyl acetate staining-based by TEM analysis. The settings on record: dose microM 0.1-100, time 24.0 hrs.
For series [8], the system named is Caenorhabditis elegans. Briefly: Upregulation of hsf-1 mRNA expression in Caenorhabditis elegans CL4176 at 50 uM by qRT-PCR analysis relative to control. In kind it is functional. Summed up:
(§1)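 CL4176 worms treated with compound at 25 °C for 48 h (50, 100 µM for amy-1). RNA extracted with Trizol, cDNA made, EvaGreen qRT-PCR run for 40 cycles (95 °C 5 s, 60 °C 5 s). Normalized to ama-1 by the 2^−ΔΔCt method. Three independent preparations, samples in triplicate.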

Series [9] is described as follows: Inhibition of Cu2+ induced amyloid beta (1 to 40) aggregation assessed as reduction in fluorescence intensity at 20 uM preincubated for 5 mins in presence of CuCl2 followed by compound addition addition and incubated for 24 hrs by Thioflavin T based fluorometric assay. Summed up: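 Aβ40 (20 µM) preincubated with CuCl2 or ZnCl2 (20 µM) for 5 min at room temperature. Compound (20 µM) added, incubated 37 °C for 24 h. ThT (5 µM) added, fluorescence read at ex 450/em 485 nm. Mean ± S.D. of at least three independent experiments.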

For series [10], the system named is Caenorhabditis elegans. Briefly: Induction of HSP expression in Caenorhabditis elegans. In kind it is functional.
Series [11] in a line: Inhibition of Zn2+ induced amyloid beta (1 to 42) aggregation assessed as reduction in fibril formation incubated for 24 hrs in presence of Zn2+ by Thioflavin T based fluorometric assay. The gist of the method: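 Aβ42 (20 µM) mixed with compound (0.1–100 µM), with or without Zn2+ (20 µM), in Tris-HCl pH 7.4, incubated at 37 °C for 24 h. ThT (5 µM) added, fluorescence read at ex 450/em 485 nm.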

Series [12] concerns the target T1, Amyloid-beta precursor protein. As to the kind of experiment: Inhibition of amyloid beta (1 to 42)-induced paralysis in transgenic Caenorhabditis elegans CL4176 L3 expressing human amyloid beta (1 to 42) assessed as reduction in fluorescence intensity at 50 to 200 uM incubated for 2 days by thiofavin-T based fluorescence microscopic analysis. The following applies: dose microM 50-200, time 2.0 day. Summed up:
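CL4176 L3 worms kept on compound plates (50, 100, 200 µM) at 25 °C for 2 days. Stained with ThT (10 µM) for 5 min, held 2 h on NGM without OP50, then mounted on 2% agarose pads. Fluorescence imaged at ex 488/em 500–530 nm, in triplicate with 15–20 worms per group.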

For series [13], the system named is Caenorhabditis elegans. Briefly: Inhibition of AChE in Caenorhabditis elegans CL4176 assessed as enzyme activity at 50 uM after 48 hrs by DTNB reagent based colorimetric analysis (reference value: 272.49 +/- 14.6 units/L). The following applies: […]. Summed up:
(§2)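 Transgenic CL4176 worms kept on NGM plates with compound (0, 25, 50, 100 µM) at 25 °C for 48 h. Lysates made by sonication in 0.1 M phosphate buffer pH 7.4 and centrifuged at 13000 rpm for 5 min. AChE activity in the supernatant was measured with a kit, read as absorbance at 412 nm, given in Units/L normalized to protein concentration, mean ± S.D.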

Series [14] can be described thus: Solubility of the compound in water. Format: physicochemical.
Series [15] concerns Caenorhabditis elegans. Briefly: Reduction in 12 kDa amyloid beta species expression in Caenorhabditis elegans CL4176 at 50 uM after 48 hrs by Western blot analysis. Format: functional. Summed up: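 CL4176 raised on plates with compound (50 µM) at 15 °C to L3, then kept at 25 °C for 2 days. Worms sonicated in 0.1 M phosphate buffer, 16 µg protein run on 12% SDS-PAGE and blotted to PVDF. Probed with 6E10 (1:1000) and HRP anti-mouse secondary, with β-actin as the loading control.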

For series [16], the system named is Caenorhabditis elegans. As to the kind of experiment: Inhibition of AChE in Caenorhabditis elegans CL4176 assessed as enzyme activity at 100 uM after 48 hrs by DTNB reagent based colorimetric analysis (reference value: 272.49 +/- 14.6 units/L). The following applies: […]. The gist of the method:
as §2

In series [17] the test system is Caenorhabditis elegans. Briefly: Reduction in amy-1 mRNA expression in Caenorhabditis elegans CL4176 at 50 to 100 uM after 48 hrs by qRT-PCR analysis. In kind it is functional. The following applies: dose microM 50-100, time 48.0 hrs. Summed up:
as §1

In another series the test system is PC-12. Briefly: Cytotoxicity against rat PC-12 cells assessed as reduction in cell viability at 100 uM measured after 48 hrs by MTT assay relative to control. Format: cell-based. The following applies: pc-12, 48 h. Summed up:
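PC12 cells differentiated with NGF, then cultured overnight in RPMI-1640 with 10% FBS at 37 °C, 5% CO2. MTT assay with formazan absorbance at 570 nm. Viability = (OD test − blank)/(OD control − blank) × 100%, mean of three replicates.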

Series [18] deals with T1, Amyloid-beta precursor protein. As to the kind of experiment: Inhibition of amyloid beta (1 to 42)-induced paralysis in transgenic Caenorhabditis elegans GMC101 expressing human amyloid beta (1 to 42) assessed as paralyzed worms at 100 uM measured after 92 hrs by microscopic analysis relative to control. More on the design: scale not given: the % may be the effect or the level left.

Calls of active or inactive are those of the source. The rule behind the calls is not given here.

Consider `Oc1cc(CN(Cc2ccccn2)Cc2ccccn2)cc(C[P+](c2ccccc2)(c2ccccc2)c2ccccc2)c1.[Br-]`, for which the outcome (in series [1]; in [7]; in the series with Caenorhabditis elegans [10]; in the series on Caenorhabditis elegans [15]; with Caenorhabditis elegans [17]) was Active. Moreover, the Activity stood at 21.72% in the series with Caenorhabditis elegans [2]; 35% in series [3]; 74% in series [6]; 166 U/L in the series with Caenorhabditis elegans [13]; 135 U/L in the series on Caenorhabditis elegans [16]; 80.5% in the series on PC-12. Further, the Activity in series [18] was found to be 66%. Moreover, the outcome in the series on Caenorhabditis elegans [4] was inactive. In addition, the results for the inhibition in series [5] and in series [11] were 20% and “Dose-dependent effect”, respectively. This compound registered a fold change (FC) with Caenorhabditis elegans [8] of 1.55. Also, the inhibition result in series [9] and in series [12] was “Active” throughout. Also, in series [11], the 50% inhibitory concentration (IC50) turned out to be 27.4 µM. Further, in series [14], the solubility entry is listed as “Insoluble”.
